Experimental data published in ChEMBL document CHEMBL1123208, “Quantitative structure-activity relationship of the mutagenicity of substituted N-nitroso-N-benzylmethylamines: possible implications for carcinogenicity” (J Med Chem, 1986).

Legend:
[1] = Concentration in nmol/plate to induce 50 revertants/plate.; format: ADME
Procedure, shortened: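 Ames plate incorporation, S. typhimurium TA 1535, Aroclor-induced male hamster liver S9; duplicate plates, 10-point range 1–1000 µg/plate; 37 °C, 48 h; revertants counted by hand tally. Potency index: concentration (nmol/plate) inducing 50 revertants/plate, taken from linear portion of dose–response curve.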

Cricetinae gen. sp. = assay: (§1) compound was tested for mutagenicity against Salmonella tester strain TA 1535 with out hamster S9 mix (3 mg/plate) in cells at dose of 50 ug; format: functional
Procedure, shortened: (§2)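 Plate incorporation assay in S. typhimurium TA 1535 without S9 activation. Compound in Me2SO, 1–1000 µg/plate, duplicate plates, mean revertants/plate; incubated 37 °C for 48 h, colonies hand-counted. Positive if two consecutive doses gave revertants more than twice the concurrent control mean.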

Salmonella typhimurium [2] = assay: Mutagenicity against Salmonella tester strain TA 1535 without hamster S9 mix (3 mg/plate) in cells.; format: functional, Salmonella enterica subsp. enterica serovar Typhimurium
Salmonella typhimurium [3] = assay: compound was tested for mutagenicity against Salmonella tester strain TA 1535 with hamster S9 mix (3 mg/plate) in cells at dose of 500 ug
Salmonella typhimurium [4] = assay: compound was tested for mutagenicity against Salmonella tester strain TA 1535 with out hamster S9 mix (3 mg/plate) in cells at dose of 500 ug
Salmonella typhimurium [5] = assay: compound was tested for mutagenicity against Salmonella tester strain TA 1535 with hamster S9 mix (3 mg/plate) in cells at dose of 1000 ug; format: functional, Salmonella enterica subsp. enterica serovar Typhimurium
Procedure, shortened: as §2, with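 “with Aroclor-induced male hamster liver” for “without”, “(3 mg/plate).” for “activation.”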

Salmonella typhimurium [6] = assay: compound was tested for mutagenicity against Salmonella tester strain TA 1535 with hamster S9 mix (3 mg/plate) in cells at dose of 100 ug; format: functional, Salmonella enterica subsp. enterica serovar Typhimurium
Procedure, shortened: as §2, with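 “with Aroclor-induced male hamster liver” for “without”, “(3 mg/plate).” for “activation.”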

Salmonella typhimurium [7] = assay: compound was tested for mutagenicity against Salmonella tester strain TA 1535 with hamster S9 mix (3 mg/plate) in cells at dose of 10 ug; format: functional, Salmonella enterica subsp. enterica serovar Typhimurium
Procedure, shortened: as §2, with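 “with Aroclor-induced male hamster liver” for “without”, “(3 mg/plate).” for “activation.”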

Salmonella typhimurium [8] = assay: compound was tested for mutagenicity against Salmonella tester strain TA 1535 with hamster S9 mix (3 mg/plate) in cells at dose of 1 ug; format: functional, Salmonella enterica subsp. enterica serovar Typhimurium
Procedure, shortened: as §2, with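 “with Aroclor-induced male hamster liver” for “without”, “(3 mg/plate).” for “activation.”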

Salmonella typhimurium [9] = assay: compound was tested for mutagenicity against Salmonella tester strain TA 1535 with hamster S9 mix (3 mg/plate) in cells at dose of 2.5 ug; format: functional, Salmonella enterica subsp. enterica serovar Typhimurium
Procedure, shortened: as §2, with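 “with Aroclor-induced male hamster liver” for “without”, “(3 mg/plate).” for “activation.”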

Salmonella typhimurium [10] = assay: compound was tested for mutagenicity against Salmonella tester strain TA 1535 with hamster S9 mix (3 mg/plate) in cells at dose of 250 ug; format: functional, Salmonella enterica subsp. enterica serovar Typhimurium
Procedure, shortened: as §2, with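 “with Aroclor-induced male hamster liver” for “without”, “(3 mg/plate).” for “activation.”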

Salmonella typhimurium [11] = assay: compound was tested for mutagenicity against Salmonella tester strain TA 1535 with hamster S9 mix (3 mg/plate) in cells at dose of 25 ug; format: functional, Salmonella enterica subsp. enterica serovar Typhimurium
Procedure, shortened: as §2, with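 “with Aroclor-induced male hamster liver” for “without”, “(3 mg/plate).” for “activation.”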

Salmonella typhimurium [12] = assay: compound was tested for mutagenicity against Salmonella tester strain TA 1535 with hamster S9 mix (3 mg/plate) in cells at dose of 500 ug; format: functional, Salmonella enterica subsp. enterica serovar Typhimurium
Procedure, shortened: as §2, with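 “with Aroclor-induced male hamster liver” for “without”, “(3 mg/plate).” for “activation.”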

Salmonella typhimurium [13] = assay: compound was tested for mutagenicity against Salmonella tester strain TA 1535 with hamster S9 mix (3 mg/plate) in cells at dose of 5 ug; format: functional, Salmonella enterica subsp. enterica serovar Typhimurium
Procedure, shortened: as §2, with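 “with Aroclor-induced male hamster liver” for “without”, “(3 mg/plate).” for “activation.”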

Salmonella typhimurium [14] = assay: compound was tested for mutagenicity against Salmonella tester strain TA 1535 with out hamster S9 mix (3 mg/plate) in cells at dose of 1000 ug; format: functional, Salmonella enterica subsp. enterica serovar Typhimurium; procedure, shortened: as §2
Salmonella typhimurium [15] = assay: compound was tested for mutagenicity against Salmonella tester strain TA 1535 with out hamster S9 mix (3 mg/plate) in cells at dose of 100 ug; format: functional, Salmonella enterica subsp. enterica serovar Typhimurium; procedure, shortened: as §2
Salmonella typhimurium [16] = assay: compound was tested for mutagenicity against Salmonella tester strain TA 1535 with out hamster S9 mix (3 mg/plate) in cells at dose of 10 ug; format: functional, Salmonella enterica subsp. enterica serovar Typhimurium; procedure, shortened: as §2
Salmonella typhimurium [17] = assay: compound was tested for mutagenicity against Salmonella tester strain TA 1535 with hamster S9 mix (3 mg/plate) in cells.; format: functional, Salmonella enterica subsp. enterica serovar Typhimurium
Procedure, shortened: as §2, with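 “with Aroclor-induced male hamster liver” for “without”, “(3 mg/plate).” for “activation.”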

Salmonella typhimurium [18] = assay: compound was tested for mutagenicity against Salmonella tester strain TA 1535 with hamster S9 mix (3 mg/plate) in cells. Activity expressed as no. of cells; format: functional, Salmonella enterica subsp. enterica serovar Typhimurium
Procedure, shortened: as §2, with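 “with Aroclor-induced male hamster liver” for “without”, “(3 mg/plate).” for “activation.”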

Salmonella typhimurium [19] = assay: compound was tested for mutagenicity against Salmonella tester strain TA 1535 with out hamster S9 mix (3 mg/plate) in cells.; format: functional, Salmonella enterica subsp. enterica serovar Typhimurium; procedure, shortened: as §2
Salmonella typhimurium [20] = assay: compound was tested for mutagenicity against Salmonella tester strain TA 1535 with out hamster S9 mix (3 mg/plate) in cells at dose of 1 ug; format: functional, Salmonella enterica subsp. enterica serovar Typhimurium; procedure, shortened: as §2
Salmonella typhimurium [21] = assay: compound was tested for mutagenicity against Salmonella tester strain TA 1535 with out hamster S9 mix (3 mg/plate) in cells at dose of 2.5 ug; format: functional, Salmonella enterica subsp. enterica serovar Typhimurium; procedure, shortened: as §2
Salmonella typhimurium [22] = assay: compound was tested for mutagenicity against Salmonella tester strain TA 1535 with out hamster S9 mix (3 mg/plate) in cells at dose of 250 ug; format: functional, Salmonella enterica subsp. enterica serovar Typhimurium; procedure, shortened: as §2
Salmonella typhimurium [23] = assay: compound was tested for mutagenicity against Salmonella tester strain TA 1535 with out hamster S9 mix (3 mg/plate) in cells at dose of 25 ug; format: functional, Salmonella enterica subsp. enterica serovar Typhimurium; procedure, shortened: as §2
Salmonella typhimurium [24] = assay: compound was tested for mutagenicity against Salmonella tester strain TA 1535 with out hamster S9 mix (3 mg/plate) in cells at dose of 500 ug; format: functional, Salmonella enterica subsp. enterica serovar Typhimurium; procedure, shortened: as §2
Salmonella typhimurium [25] = assay: as §1; format: functional, Salmonella enterica subsp. enterica serovar Typhimurium; procedure, shortened: as §2
Salmonella typhimurium [26] = assay: compound was tested for mutagenicity against Salmonella tester strain TA 1535 with out hamster S9 mix (3 mg/plate) in cells at dose of 5 ug; format: functional, Salmonella enterica subsp. enterica serovar Typhimurium; procedure, shortened: as §2
Salmonella typhimurium [27] = assay: compound was tested for mutagenicity against Salmonella tester strain TA 1535 with hamster S9 mix (3 mg/plate) in cells at dose of 50 ug; format: functional, Salmonella enterica subsp. enterica serovar Typhimurium
Procedure, shortened: as §2, with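 “with Aroclor-induced male hamster liver” for “without”, “(3 mg/plate).” for “activation.”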

CN(Cc1ccccc1)N=O
Log 1/C [1]: -3.416 | No. of revertants per plate (Cricetinae gen. sp.): 14 | Activity (Salmonella typhimurium [2]): 19 | No. of revertants per plate (Salmonella typhimurium [3]): 60 | No. of revertants per plate (Salmonella typhimurium [4]): 17

CN(Cc1cccc(C#N)c1)N=O
Log 1/C [1]: -2.139 | Activity (Salmonella typhimurium [2]): 14 | No. of revertants per plate (Salmonella typhimurium [3]): 185 | No. of revertants per plate (Salmonella typhimurium [4]): 3053

CN(Cc1ccc(Cl)cc1)N=O
Log 1/C [1]: -1.933 | Activity (Salmonella typhimurium [2]): 22 | No. of revertants per plate (Salmonella typhimurium [5]): 192 | No. of revertants per plate (Salmonella typhimurium [6]): 136 | No. of revertants per plate (Salmonella typhimurium [7]): 24 | No. of revertants per plate (Salmonella typhimurium [8]): 18 | No. of revertants per plate (Salmonella typhimurium [9]): 19 | No. of revertants per plate (Salmonella typhimurium [10]): 221 | No. of revertants per plate (Salmonella typhimurium [11]): 42 | No. of revertants per plate (Salmonella typhimurium [12]): 166 | No. of revertants per plate (Salmonella typhimurium [13]): 21 | No. of revertants per plate (Salmonella typhimurium [14]): 17 | No. of revertants per plate (Salmonella typhimurium [15]): 19 | No. of revertants per plate (Salmonella typhimurium [16]): 18 | Activity (Salmonella typhimurium [17]): 22 | Activity (Salmonella typhimurium [18]): 23 | Activity (Salmonella typhimurium [19]): 19 | No. of revertants per plate (Salmonella typhimurium [20]): 17 | No. of revertants per plate (Salmonella typhimurium [21]): 16 | No. of revertants per plate (Salmonella typhimurium [22]): 19 | No. of revertants per plate (Salmonella typhimurium [23]): 21 | No. of revertants per plate (Salmonella typhimurium [24]): 24 | No. of revertants per plate (Salmonella typhimurium [25]): 19 | No. of revertants per plate (Salmonella typhimurium [26]): 14 | No. of revertants per plate (Salmonella typhimurium [27]): 77

CN(Cc1ccc([N+](=O)[O-])cc1)N=O
Log 1/C [1]: -2.202 | Activity (Salmonella typhimurium [2]): 19 | No. of revertants per plate (Salmonella typhimurium [3]): 176 | No. of revertants per plate (Salmonella typhimurium [4]): 23

COc1ccc(CN(C)N=O)cc1
Activity (Salmonella typhimurium [2]): 12 | No. of revertants per plate (Salmonella typhimurium [3]): 24 | No. of revertants per plate (Salmonella typhimurium [4]): 15

COc1cccc(CN(C)N=O)c1
Log [1]: -1.886 (degrees C)-1 | Activity (Salmonella typhimurium [2]): 25 | No. of revertants per plate (Salmonella typhimurium [3]): 145 | No. of revertants per plate (Salmonella typhimurium [4]): 18

COC(=O)c1ccc(CN(C)N=O)cc1
Activity (Salmonella typhimurium [2]): 14 | No. of revertants per plate (Salmonella typhimurium [3]): 18 | No. of revertants per plate (Salmonella typhimurium [4]): 15

CN(Cc1cccc(C(F)(F)F)c1)N=O
Log 1/C [1]: -1.961 | Activity (Salmonella typhimurium [2]): 21 | No. of revertants per plate (Salmonella typhimurium [3]): 127 | No. of revertants per plate (Salmonella typhimurium [4]): 18
